Results reported in ChEMBL document CHEMBL1154497, “Evaluating the potential of vacuolar ATPase inhibitors as anticancer agents and multigram synthesis of the potent salicylihalamide analog saliphenylhalamide” (Bioorg Med Chem Lett, 2008).

Assays:
[1] = Growth inhibition of human HME50T cells at 100 nM; assay type: functional
[2] = Growth inhibition of human HME50 cells at 100 nM; assay type: cell-based
[3] = test system: HepG2; experiment: Cytotoxicity against human HepG2 cells expressing vacuolar ATPase; assay type: functional, cell-based
How it was run: (§1)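 Cancer cell lines treated across a range of compound concentrations; the concentration inhibiting growth by 50% was calculated. IC50 given as average ± standard deviation of three experiments.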

[4] = test system: SK-HEP1; experiment: Cytotoxicity against human SKHEP1 cells expressing vacuolar ATPase; assay type: functional, cell-based; how it was run: as §1
[5] = test system: HCT-116; experiment: Cytotoxicity against human HCT116 cells expressing vacuolar ATPase; assay type: functional, cell-based; how it was run: as §1
[6] = test system: HCT-15; experiment: Cytotoxicity against human HCT15 cells expressing vacuolar ATPase; assay type: functional, cell-based; how it was run: as §1
[7] = test system: HT-29; experiment: Cytotoxicity against human HT-29 cells expressing vacuolar ATPase; assay type: functional, cell-based; how it was run: as §1
[8] = test system: SW480; experiment: Cytotoxicity against human SW480 cells expressing vacuolar ATPase; assay type: functional, cell-based; how it was run: as §1
[9] = test system: SK-MEL-5; experiment: Cytotoxicity against human SK-MEL-5 cells expressing vacuolar ATPase; assay type: functional, cell-based; how it was run: as §1
[10] = test system: SK-MEL-28; experiment: Cytotoxicity against human SK-MEL-28 cells expressing vacuolar ATPase; assay type: functional, cell-based; how it was run: as §1
[11] = test system: A2058; experiment: Cytotoxicity against human A2058 cells expressing vacuolar ATPase; assay type: functional, cell-based; how it was run: as §1
[12] = test system: HOS; experiment: Cytotoxicity against human HOS cells expressing vacuolar ATPase; assay type: functional, cell-based; how it was run: as §1
[13] = test system: MG-63; experiment: Cytotoxicity against human MG63 cells expressing vacuolar ATPase; assay type: functional, cell-based; how it was run: as §1
[14] = test system: ASPC1; experiment: Cytotoxicity against human AsPC1 cells expressing vacuolar ATPase; assay type: functional, cell-based; how it was run: as §1
[15] = test system: PANC-1; experiment: Cytotoxicity against human PANC1 cells expressing vacuolar ATPase; assay type: functional, cell-based; how it was run: as §1
[16] = test system: MCF7; experiment: Cytotoxicity against human MCF7 cells expressing vacuolar ATPase; assay type: functional, cell-based; how it was run: as §1
[17] = Cytotoxicity against human MCF7/DX cells expressing vacuolar ATPase; assay type: functional, cell-based
How it was run: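 Doxorubicin-resistant MCF-7 subline, resistant to chemotherapeutics that are P-glycoprotein substrates. Cells treated across a range of compound concentrations; the concentration inhibiting growth by 50% was calculated. IC50 given as average ± standard deviation of three experiments.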

[18] = test system: MDA-MB-231; experiment: Cytotoxicity against human MDA-MB-231 cells expressing vacuolar ATPase; assay type: functional, cell-based; how it was run: as §1
[19] = test system: NCI-H460; experiment: Cytotoxicity against human NCI-H460 cells expressing vacuolar ATPase; assay type: functional, cell-based; how it was run: as §1
[20] = test system: NCI-H1299; experiment: Cytotoxicity against human NCI-H1299 cells expressing vacuolar ATPase; assay type: functional, cell-based; how it was run: as §1
[21] = test system: A549; experiment: Cytotoxicity against human A549 cells expressing vacuolar ATPase; assay type: functional, cell-based; how it was run: as §1
[22] = test system: SK-MES-1; experiment: Cytotoxicity against human SKMES1 cells expressing vacuolar ATPase; assay type: functional, cell-based; how it was run: as §1

CC/C=C\C=C/C(=O)N/C=C/C[C@H]1C[C@@H](O)[C@@H](C)C/C=C/Cc2cccc(O)c2C(=O)O1 [SALICYLIHALAMIDE A]
inhibition at 0.1 µM [1]: 75%
inhibition at 0.1 µM [2]: 60%

C[C@H]1C/C=C/Cc2cccc(O)c2C(=O)O[C@@H](C/C=C/NC(=O)C#Cc2ccccc2)C[C@H]1O [SALIPHENYLHALAMIDE]
IC50 [3]: 79.2 nM
IC50 [4]: 40.7 nM
IC50 [5]: 69.3 nM
IC50 [6]: 100 nM
IC50 [7]: 89.9 nM
IC50 [8]: 425 nM
IC50 [9]: 106 nM
IC50 [10]: 98.5 nM
IC50 [11]: 154 nM
IC50 [12]: 48.8 nM
IC50 [13]: 449 nM
IC50 [14]: 75.9 nM
IC50 [15]: 124 nM
IC50 [16]: 156 nM
IC50 [17]: 160 nM
IC50 [18]: 180 nM
IC50 [19]: 52.9 nM
IC50 [20]: 77.2 nM
IC50 [21]: 146 nM
IC50 [22]: 76.4 nM
inhibition at 0.1 µM [1]: 95%
